≈ marks a conversion by molar mass, not a printed value.
Legend:
Enterococcus faecalis = assay: Antibacterial activity against Enterococcus faecalis ATCCC29212; type: functional
How it was run: (§1)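 Wild-type strain panel (18 Gram-positive and Gram-negative strains). Bacteria grown in Mueller-Hinton broth at 37 °C for 24 h. Exponentially growing cultures diluted in sterile liquid medium to a final inoculum of about 1 × 10⁴ CFU/mL, then exposed to increasing compound concentrations. MIC taken as the lowest concentration with no evident bacterial growth.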

Escherichia coli [1] = assay: Antibacterial activity against Escherichia coli 256; type: functional; how it was run: as §1
Escherichia coli [2] = assay: Antibacterial activity against Escherichia coli 292; type: functional; how it was run: as §1
Vero [3] = assay: Cytotoxicity against Vero cells measured as percent of cell growth at 25 mg/L relative to control by MTT assay; type: functional, Chlorocebus sabaeus
How it was run: (§2)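 VERO cells grown in MEM with 5% heat-inactivated (56 °C, 30 min) FCS, penicillin, streptomycin and L-glutamine. Cultures were watched for 2 days and live cells counted. Cells were then exposed to increasing compound concentrations; wells with cells only served as control. After 24 h, mitochondrial dehydrogenase activity was read by MTT. Trypan blue exclusion was also run.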

Vero [4] = assay: Cytotoxicity against Vero cells measured as percent of cell growth at 12.05 mg/L relative to control by MTT assay; type: functional, Chlorocebus sabaeus; how it was run: as §2
Vero [5] = assay: Cytotoxicity against Vero cells measured as percent of cell growth at 6.25 mg/L relative to control by MTT assay; type: functional, Chlorocebus sabaeus; how it was run: as §2
Vero [6] = assay: Cytotoxicity against Vero cells measured as percent of cell growth at 3.12 mg/L relative to control by MTT assay; type: functional, Chlorocebus sabaeus; how it was run: as §2
Dihydrofolate reductase = target: T1, Dihydrofolate reductase (Homo sapiens, UniProt P00374); assay: Inhibition of human dihydrofolate reductase
T1 sequence (P00374 whole entry): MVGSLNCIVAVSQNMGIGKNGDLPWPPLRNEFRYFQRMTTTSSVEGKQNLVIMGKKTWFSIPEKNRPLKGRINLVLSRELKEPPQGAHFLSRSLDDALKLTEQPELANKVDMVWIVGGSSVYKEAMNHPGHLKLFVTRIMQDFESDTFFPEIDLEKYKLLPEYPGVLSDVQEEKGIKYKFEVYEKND
How it was run: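 Purified human DHFR assayed spectrophotometrically at 25 °C by the fall in A340 on DHF reduction. Ki from steady-state kinetics.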

Listeria monocytogenes [7] = assay: Antibacterial activity against Listeria monocytogenes 3; type: functional; how it was run: as §1
Listeria monocytogenes [8] = assay: Antibacterial activity against Listeria monocytogenes 4; type: functional; how it was run: as §1
Listeria monocytogenes [9] = assay: Antibacterial activity against Listeria monocytogenes 5; type: functional; how it was run: as §1
Listeria monocytogenes [10] = assay: Antibacterial activity against Listeria monocytogenes 6; type: functional; how it was run: as §1
Listeria monocytogenes [11] = assay: Antibacterial activity against Listeria monocytogenes 7; type: functional; how it was run: as §1
Listeria monocytogenes [12] = assay: Antibacterial activity against Listeria monocytogenes 8; type: functional; how it was run: as §1
Listeria monocytogenes [13] = assay: Antibacterial activity against Listeria monocytogenes ATCC 4428; type: functional; how it was run: as §1
Staphylococcus aureus [14] = assay: Antibacterial activity against Staphylococcus aureus 341; type: functional; how it was run: as §1
Staphylococcus aureus [15] = assay: Antibacterial activity against Staphylococcus aureus 343; type: functional; how it was run: as §1
Staphylococcus aureus [16] = assay: Antibacterial activity against Staphylococcus aureus K28; type: functional; how it was run: as §1
Staphylococcus aureus [17] = assay: Antibacterial activity against Staphylococcus aureus ATCC 29213; type: functional; how it was run: as §1
[18] = system: Staphylococcus haemolyticus; assay: Antibacterial activity against Staphylococcus haemolyticus ATCC 2997; type: functional; how it was run: as §1
[19] = system: Staphylococcus saprophyticus; assay: Antibacterial activity against Staphylococcus saprophyticus ATCC 15305; type: functional; how it was run: as §1
Citrobacter = assay: Antibacterial activity against Citrobacter 224; type: functional; how it was run: as §1
Streptococcus = assay: Antibacterial activity against Streptococcus 42; type: functional; how it was run: as §1
Vero [20] = assay: Cytotoxicity against Vero cells measured as percent of cell growth at 50 mg/L relative to control by MTT assay; type: functional, Chlorocebus sabaeus; how it was run: as §2
[21] = system: Staphylococcus epidermidis; assay: Antibacterial activity against multiresistant Staphylococcus epidermidis 39; type: functional
How it was run: (§3)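 Clinical multidrug-resistant isolates from hospitalized patients' blood or urine. Bacteria grown in Mueller-Hinton broth at 37 °C for 24 h. Exponential-phase cultures diluted in sterile liquid medium to a final inoculum of about 1 × 10⁴ CFU/mL, then exposed to increasing compound concentrations. Inhibitor stocks in DMSO. MIC (µg/mL) taken as the lowest concentration with no evident bacterial growth.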

[22] = system: Staphylococcus epidermidis; assay: Antibacterial activity against multiresistant Staphylococcus epidermidis 42; type: functional
[23] = system: Staphylococcus epidermidis; assay: Antibacterial activity against multiresistant Staphylococcus epidermidis 33; type: functional
Vero [24] = assay: Cytotoxicity against Vero cells measured as percent of cell growth at 1.56 mg/L relative to control by MTT assay; type: functional, Chlorocebus sabaeus; how it was run: as §2
[25] = system: Staphylococcus epidermidis; assay: Antibacterial activity against multiresistant Staphylococcus epidermidis 45; type: functional; how it was run: as §3
[26] = system: Staphylococcus epidermidis; assay: Antibacterial activity against multiresistant Staphylococcus epidermidis […]; type: functional
[27] = system: Staphylococcus epidermidis; assay: Antibacterial activity against multiresistant Staphylococcus epidermidis 30; type: functional; how it was run: as §3
[28] = system: Staphylococcus epidermidis; assay: Antibacterial activity against multiresistant Staphylococcus epidermidis 32; type: functional; how it was run: as §3
[29] = system: Staphylococcus epidermidis; assay: Antibacterial activity against multiresistant Staphylococcus epidermidis 50; type: functional; how it was run: as §3
[30] = system: Staphylococcus epidermidis; assay: Antibacterial activity against multiresistant Staphylococcus epidermidis 21; type: functional; how it was run: as §3
[31] = system: Staphylococcus epidermidis; assay: Antibacterial activity against multiresistant Staphylococcus epidermidis 48; type: functional; how it was run: as §3
[32] = system: Staphylococcus epidermidis; assay: Antibacterial activity against multiresistant Staphylococcus epidermidis 36; type: functional; how it was run: as §3
Staphylococcus aureus [33] = assay: Antibacterial activity against multiresistant Staphylococcus aureus 27; type: functional; how it was run: as §3
Staphylococcus aureus [34] = assay: Antibacterial activity against multiresistant Staphylococcus aureus 15; type: functional; how it was run: as §3
Staphylococcus aureus [35] = assay: Antibacterial activity against multiresistant Staphylococcus aureus 17; type: functional; how it was run: as §3
[36] = system: Staphylococcus haemolyticus; assay: Antibacterial activity against multiresistant Staphylococcus haemolyticus 51; type: functional; how it was run: as §3
[37] = system: Staphylococcus haemolyticus; assay: Antibacterial activity against multiresistant Staphylococcus haemolyticus 56; type: functional; how it was run: as §3
Enterococcus faecium [38] = assay: Antibacterial activity against multiresistant Enterococcus faecium 52; type: functional; how it was run: as §3
Enterococcus faecium [39] = assay: Antibacterial activity against multiresistant Enterococcus faecium 28; type: functional; how it was run: as §3
Enterococcus faecium [40] = assay: Antibacterial activity against multiresistant Enterococcus faecium 57; type: functional; how it was run: as §3
Enterococcus faecium [41] = assay: Antibacterial activity against multiresistant Enterococcus faecium 6; type: functional; how it was run: as §3
Enterococcus gallinarum [42] = assay: Antibacterial activity against multiresistant Enterococcus gallinarum 37; type: functional; how it was run: as §3
Enterococcus gallinarum [43] = assay: Antibacterial activity against multiresistant Enterococcus gallinarum 64; type: functional; how it was run: as §3
Staphylococcus aureus [44] = assay: Antibacterial activity against multiresistant Staphylococcus aureus 9; type: functional; how it was run: as §3

## O=C1OC(c2ccc(O)c(Cl)c2)(c2ccc(O)c(Cl)c2)c2cccc3cccc1c23
Enterococcus faecalis
  MIC: 10 µg/mL (≈ 22.9 µM)
Escherichia coli [1]
  MIC: > 25 µg/mL
Escherichia coli [2]
  MIC: > 25 µg/mL
Vero [3]
  Activity: 70%
Vero [4]
  Activity: 90%
Vero [5]
  Activity: 90%
Vero [6]
  Activity: 90%
Dihydrofolate reductase
  Ki: 5.2 µM
Listeria monocytogenes [7]
  MIC: 2.5 µg/mL (≈ 5.72 µM)
Listeria monocytogenes [8]
  MIC: 10 µg/mL (≈ 22.9 µM)
Listeria monocytogenes [9]
  MIC: 5 µg/mL (≈ 11.4 µM)
Listeria monocytogenes [10]
  MIC: 10 µg/mL (≈ 22.9 µM)
Listeria monocytogenes [11]
  MIC: 5 µg/mL (≈ 11.4 µM)
Listeria monocytogenes [12]
  MIC: 5 µg/mL (≈ 11.4 µM)
Listeria monocytogenes [13]
  MIC: 5 µg/mL (≈ 11.4 µM)
Staphylococcus aureus [14]
  MIC: 5 µg/mL (≈ 11.4 µM)
Staphylococcus aureus [15]
  MIC: 5 µg/mL (≈ 11.4 µM)
Staphylococcus aureus [16]
  MIC: > 25 µg/mL
Staphylococcus aureus [17]
  MIC: 5 µg/mL (≈ 11.4 µM)
[18]
  MIC: 2.5 µg/mL (≈ 5.72 µM)
[19]
  MIC: 2.5 µg/mL (≈ 5.72 µM)
Citrobacter
  MIC: > 25 µg/mL
Streptococcus
  MIC: 5 µg/mL (≈ 11.4 µM)
Vero [20]
  Activity: 58%
[21]
  MIC: 2.5 µg/mL (≈ 5.72 µM)
[22]
  MIC: 5 µg/mL (≈ 11.4 µM)
[23]
  MIC: > 65 µg/mL
Vero [24]
  Activity: 90%
[25]
  MIC: > 65 µg/mL
[26]
  MIC: > 65 µg/mL
[27]
  MIC: > 65 µg/mL
[28]
  MIC: > 65 µg/mL
[29]
  MIC: > 65 µg/mL
[30]
  MIC: > 65 µg/mL
[31]
  MIC: > 65 µg/mL
[32]
  MIC: > 65 µg/mL
Staphylococcus aureus [33]
  MIC: > 65 µg/mL
Staphylococcus aureus [34]
  MIC: > 65 µg/mL
Staphylococcus aureus [35]
  MIC: > 65 µg/mL
[36]
  MIC: > 65 µg/mL
[37]
  MIC: > 65 µg/mL
Enterococcus faecium [38]
  MIC: > 65 µg/mL
Enterococcus faecium [39]
  MIC: > 75 µg/mL
Enterococcus faecium [40]
  MIC: 10 µg/mL (≈ 22.9 µM)
Enterococcus faecium [41]
  MIC: 10 µg/mL (≈ 22.9 µM)
Enterococcus gallinarum [42]
  MIC: 10 µg/mL (≈ 22.9 µM)
Enterococcus gallinarum [43]
  MIC: 2.5 µg/mL (≈ 5.72 µM)
Staphylococcus aureus [44]
  MIC: > 65 µg/mL

— ChEMBL document CHEMBL1137378, “Antibacterial agent discovery using thymidylate synthase biolibrary screening” (J Med Chem, 2006)
